Laboratory results: ChEMBL document CHEMBL1145764, “Nonbenzamidine isoxazoline derivatives as factor Xa inhibitors” (Bioorg Med Chem Lett, 2003)

Legend:
Coagulation factor X [1] = target: Coagulation factor X (Homo sapiens, UniProt P00742); test: Inhibitory activity against factor Xa using human purified enzyme.
Method in brief: (§1)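 Human purified enzyme in 0.1 M sodium phosphate buffer with 0.2 M NaCl and 0.5% polyethylene glycol 6000, pH 7.0. Inhibitor tested at eight half-log concentrations from 10 down to 0.00316. Plates read at 405 nm for 30 min. Rates compared with no-inhibitor controls to give % activity, converted to Ki using substrate concentration and Km. Duplicate runs with common internal standards.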

Prothrombin = Prothrombin (Homo sapiens, UniProt P00734); test: Inhibitory activity against thrombin using human purified enzyme; method in brief: as §1
Serine protease 1 = Serine protease 1 (Homo sapiens, UniProt P07477); test: Inhibitory activity against trypsin using human purified enzyme; method in brief: as §1
Serine protease 1, sequence (P07477 whole entry): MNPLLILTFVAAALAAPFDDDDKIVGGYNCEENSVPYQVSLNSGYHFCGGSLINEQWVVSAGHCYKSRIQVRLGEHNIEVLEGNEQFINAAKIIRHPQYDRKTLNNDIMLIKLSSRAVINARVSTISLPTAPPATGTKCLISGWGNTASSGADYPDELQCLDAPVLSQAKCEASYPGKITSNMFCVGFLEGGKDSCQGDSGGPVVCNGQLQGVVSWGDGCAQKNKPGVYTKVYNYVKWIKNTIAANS

Oryctolagus cuniculus [2] = species on record: Oryctolagus cuniculus; test: (§2) Inhibitory concentration required for antithrombotic efficacy in rabbit arterio-venous shunt model; format: functional
[3] = Pharmacokinetic profile in terms of half life was determined at a dose of 5 mg/kg administered intravenously in dog; format: ADME, organism-based, Canis lupus familiaris; set-up: dose 5 mg/kg, route intravenous; conditions: in vivo, iv
[4] = Pharmacokinetic profile in terms of clearance was determined at a dose of 5 mg/kg administered intravenously in dog; format: ADME, organism-based, Canis lupus familiaris; set-up: dose 5 mg/kg, route intravenous; conditions: in vivo, iv
Coagulation factor X [5] = target: T1, Coagulation factor X (Oryctolagus cuniculus, UniProt O19045); test: Inhibitory activity against Rabbit factor Xa was determined
T1 sequence (O19045 whole entry): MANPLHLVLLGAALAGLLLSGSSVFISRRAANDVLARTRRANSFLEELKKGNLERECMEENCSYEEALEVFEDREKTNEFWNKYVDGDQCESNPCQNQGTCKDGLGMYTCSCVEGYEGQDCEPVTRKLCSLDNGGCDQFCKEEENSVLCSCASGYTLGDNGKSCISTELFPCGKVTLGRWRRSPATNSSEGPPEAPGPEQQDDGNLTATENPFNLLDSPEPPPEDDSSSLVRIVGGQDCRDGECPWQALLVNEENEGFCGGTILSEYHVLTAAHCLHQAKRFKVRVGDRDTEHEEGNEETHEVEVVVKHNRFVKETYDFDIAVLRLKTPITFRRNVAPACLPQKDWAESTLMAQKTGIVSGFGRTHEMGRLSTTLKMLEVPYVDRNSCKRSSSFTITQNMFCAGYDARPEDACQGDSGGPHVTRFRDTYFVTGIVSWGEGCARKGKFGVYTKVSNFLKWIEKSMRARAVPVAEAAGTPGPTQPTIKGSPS

[6] = Pharmacokinetic profile in terms of half life was determined at a dose of 0.5 mg/kg administered intravenously in dog; format: ADME, organism-based, Canis lupus familiaris; set-up: dose 0.5 mg/kg, route intravenous; conditions: in vivo, iv
[7] = Pharmacokinetic profile in terms of clearance was determined at a dose of 0.5 mg/kg administered intravenously in dog; format: ADME, organism-based, Canis lupus familiaris; set-up: dose 0.5 mg/kg, route intravenous; conditions: in vivo, iv
Oryctolagus cuniculus [8] = species on record: Oryctolagus cuniculus; test: as §2; format: functional, organism-based

Coagulation factor X (Homo sapiens, UniProt P00742), sequence (P00742 41-179 limits assumed): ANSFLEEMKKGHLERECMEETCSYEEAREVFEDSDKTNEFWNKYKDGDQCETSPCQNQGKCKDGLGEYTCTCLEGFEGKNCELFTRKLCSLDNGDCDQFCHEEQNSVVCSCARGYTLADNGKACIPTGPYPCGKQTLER
Coagulation factor X (Homo sapiens, UniProt P00742), sequence (P00742 235-488 limits assumed): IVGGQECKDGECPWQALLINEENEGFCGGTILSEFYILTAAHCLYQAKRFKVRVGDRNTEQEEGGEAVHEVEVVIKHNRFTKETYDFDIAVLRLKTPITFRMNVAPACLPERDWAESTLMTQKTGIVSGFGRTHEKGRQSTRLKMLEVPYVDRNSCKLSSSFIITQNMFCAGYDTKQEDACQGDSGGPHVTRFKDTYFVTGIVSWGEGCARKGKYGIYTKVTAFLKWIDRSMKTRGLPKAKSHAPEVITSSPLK

Row | Ki (Coagulation factor X [1]) [nM] | Ki (Prothrombin) [nM] | Ki (Serine protease 1) [nM] | Structure (SMILES) | also measured
1 | 10 | > 6300 | > 4200 | COc1ccc(C2=NOC(CNS(C)(=O)=O)(C(=O)Nc3ccc(-c4ccccc4S(N)(=O)=O)cn3)C2)cc1 (centres undefined) | 
2 |  |  |  | N=C(N)c1cccc(C2=NOC(Cn3cnnn3)(C(=O)Nc3ccc(-c4ccccc4S(N)(=O)=O)cn3)C2)c1 (centres undefined) | ID50 (Oryctolagus cuniculus [2]): 0.032 µM/h/kg; half-life [3]: 1.1 h; clearance [4]: 22 mL/min/kg; Ki (Coagulation factor X [5]): 0.11 nM
3 | 130 |  |  | CC1(C(=O)Nc2ccc(-c3ccccc3S(N)(=O)=O)cc2)CC(c2ccc(Cl)c(N)c2)=NO1 (centres undefined) | 
4 | 7.2 |  |  | CC1(C(=O)Nc2ccc(-c3ccccc3S(N)(=O)=O)cc2)CC(c2cccc(C(=N)N)c2)=NO1 (centres undefined) | 
5 | 4.6 | 5200 | > 5200 | CS(=O)(=O)NCC1(C(=O)Nc2ccc(-c3ccccc3S(N)(=O)=O)cn2)CC(c2ccc3onc(N)c3c2)=NO1 (centres undefined) | 
6 | 14 | > 21000 | > 1600 | Nc1cc(C2=NOC(Cn3cccn3)(C(=O)Nc3ccc(-c4ccccc4S(N)(=O)=O)cn3)C2)ccc1Cl (racemic) | 
7 | 2.5 | 9300 | > 1600 | NC(=O)NCC1(C(=O)Nc2ccc(-c3ccccc3S(N)(=O)=O)cn2)CC(c2ccc(Cl)c(N)c2)=NO1 (racemic) | 
8 | 11 | > 21000 | > 1600 | CC(=O)NCC1(C(=O)Nc2ccc(-c3ccccc3S(N)(=O)=O)cn2)CC(c2ccc(Cl)c(N)c2)=NO1 (racemic) | 
9 | 10 | > 21000 | > 1600 | Nc1cc(C2=NOC(Cn3cnnn3)(C(=O)Nc3ccc(-c4ccccc4S(N)(=O)=O)cn3)C2)ccc1Cl (racemic) | 
10 | 2.2 | 6200 | > 4200 | Nc1cc(C2=NOC(CNS(=O)(=O)Cc3ccccc3)(C(=O)Nc3ccc(-c4ccccc4S(N)(=O)=O)cn3)C2)ccc1Cl (racemic) | 
11 | 1.7 | > 21000 | > 8000 | Nc1cc(C2=NOC(CNS(=O)(=O)c3ccccc3)(C(=O)Nc3ccc(-c4ccccc4S(N)(=O)=O)cn3)C2)ccc1Cl (racemic) | 
12 | 3.3 | 6600 | > 8000 | Nc1cc(C2=NOC(CNS(=O)(=O)CC(F)(F)F)(C(=O)Nc3ccc(-c4ccccc4S(N)(=O)=O)cn3)C2)ccc1Cl (racemic) | 
13 | 1.2 | > 21000 | > 8000 | Nc1cc(C2=NOC(CNS(=O)(=O)c3ccsc3)(C(=O)Nc3ccc(-c4ccccc4S(N)(=O)=O)cn3)C2)ccc1Cl (racemic) | 
14 | 1.9 | 1300 | > 8000 | CS(=O)(=O)NCC1(C(=O)Nc2ccc(-c3ccccc3S(N)(=O)=O)cn2)CC(c2ccc(Cl)c(N)c2)=NO1 (racemic) | 
15 | 34 | > 21000 | > 4200 | Nc1cc(C2=NOC(Cn3cncn3)(C(=O)Nc3ccc(-c4ccccc4S(N)(=O)=O)cn3)C2)ccc1Cl (racemic) | 
16 | 5.5 | 5900 | > 8000 | Nc1cc(C2=NOC(CNS(N)(=O)=O)(C(=O)Nc3ccc(-c4ccccc4S(N)(=O)=O)cn3)C2)ccc1Cl (racemic) | 
17 | 3 | 17000 | > 8000 | Nc1cc(C2=NOC(CNS(=O)(=O)c3cccnc3)(C(=O)Nc3ccc(-c4ccccc4S(N)(=O)=O)cn3)C2)ccc1Cl (racemic) | 
18 | 15 | 14000 | > 8000 | Nc1cc(C2=NOC(CNC=O)(C(=O)Nc3ccc(-c4ccccc4S(N)(=O)=O)cn3)C2)ccc1Cl (racemic) | 
19 | 3.7 | 18000 | > 8000 | CCCS(=O)(=O)NCC1(C(=O)Nc2ccc(-c3ccccc3S(N)(=O)=O)cn2)CC(c2ccc(Cl)c(N)c2)=NO1 (racemic) | 
20 | 69 | > 6300 | > 4200 | CCNC(=O)NCC1(C(=O)Nc2ccc(-c3ccccc3S(N)(=O)=O)cn2)CC(c2ccc(Cl)c(N)c2)=NO1 (racemic) | 
21 | 1100 | > 21000 | > 1600 | Nc1cc(C2=NOC(Cn3cccn3)(C(=O)Nc3ccc(-c4ccccc4S(N)(=O)=O)cn3)C2)ccc1Cl (single isomer, unassigned; (+)) | 
22 | 69 | > 21000 | > 6000 | NC(=O)NCC1(C(=O)Nc2ccc(-c3ccccc3S(N)(=O)=O)cn2)CC(c2ccc(Cl)c(N)c2)=NO1 (single isomer, unassigned; (+)) | 
23 | 320 | > 21000 | > 1600 | Nc1cc(C2=NOC(Cn3cnnn3)(C(=O)Nc3ccc(-c4ccccc4S(N)(=O)=O)cn3)C2)ccc1Cl (single isomer, unassigned; (+)) | 
24 | 240 | > 21000 | > 4200 | CS(=O)(=O)NCC1(C(=O)Nc2ccc(-c3ccccc3S(N)(=O)=O)cn2)CC(c2ccc(Cl)c(N)c2)=NO1 (single isomer, unassigned; (+)) | 
25 | 15 | > 21000 | > 1600 | Nc1cc(C2=NOC(Cn3cccn3)(C(=O)Nc3ccc(-c4ccccc4S(N)(=O)=O)cn3)C2)ccc1Cl (single isomer, unassigned; (-)) | 
26 | 2.5 | 800 | > 1600 | NC(=O)NCC1(C(=O)Nc2ccc(-c3ccccc3S(N)(=O)=O)cn2)CC(c2ccc(Cl)c(N)c2)=NO1 (single isomer, unassigned; (-)) | half-life [6]: 2.32 h; clearance [7]: 7.17 mL/min/kg; ID50 (Oryctolagus cuniculus [8]): 5.5 µmol/kg/h; Ki (Coagulation factor X [5]): 4.7 nM
27 | 1.5 | 800 | > 8000 | CS(=O)(=O)NCC1(C(=O)Nc2ccc(-c3ccccc3S(N)(=O)=O)cn2)CC(c2ccc(Cl)c(N)c2)=NO1 (stereo in doubt) | half-life [6]: 7.25 h; ID50 (Oryctolagus cuniculus [2]): 8 µM/h/kg; clearance [7]: 8.83 mL/min/kg; Ki (Coagulation factor X [5]): 2.3 nM
28 | 7.1 | 19000 | > 1600 | Nc1cc(C2=NOC(Cn3cnnn3)(C(=O)Nc3ccc(-c4ccccc4S(N)(=O)=O)cn3)C2)ccc1Cl (stereo in doubt; 20 (-)) | 
